Assay outcomes deposited in PubChem by several laboratories.
TAAR1 agonist – human TAAR1 agonists, primary screen, Fluo-8 calcium fluorescence, CHO RD-HGA16 cells; Trace amine-associated receptor 1 (Homo sapiens), Q96RJ0; 360,000 tested, 0.99% active; activation, % at 3 µM; vehicle wells 0%, saturating PEA agonist 100%;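 active means activation above the mean activation of all test compounds in the run plus 3 SD, cut at about 38% in these data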
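Test system: RD-HGA16 (CHO) cells co-expressing Gα16 and hTAAR1 | Doses: Single dose, 3 µM | Schedule: 17-24 h seeding, 75 min 37 °C dye, 30 min RT | Evaluation: % activation from peak over basal fluorescence ratio, DMSO-to-PEA scaled | Technique: Kinetic Fluo-8 calcium fluorescence | Benchmarks: Low control DMSO, high control PEA (EC100)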
B2AR ag – beta2AR agonists driving receptor internalization, primary screen, cell-based, FAP fluorogen, flow cytometry. 340,000 tested, 0.43% active. AID 504454, 2011. response, % (no concentration beside the values). Beta-2 adrenergic receptor (Homo sapiens), P07550. Am2.2-beta2AR cells;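 active means response above a set limit, near 3 SD of response in nonfluorescent compounds, cut at about 42% in these data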
m5-HT2A agonist – mouse Htr2a agonists via beta-arrestin recruitment, primary screen, cell-based, luminescence; 5-hydroxytryptamine receptor 2A (Mus musculus), P35363; CHO-K1 mHTR2A beta-arrestin complementation; percent of 30 µM serotonin response; activation, % at 7.6 µM; 360,000 tested, 0.66% active;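 active means activation above a run cutoff, the mean activation of all tested compounds plus 3 SD, cut at about 14% in these data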;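 further: 0% = plate median of compound wells and 100% = 30 µM serotonin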
Target sequence (P35363 whole entry, looked up): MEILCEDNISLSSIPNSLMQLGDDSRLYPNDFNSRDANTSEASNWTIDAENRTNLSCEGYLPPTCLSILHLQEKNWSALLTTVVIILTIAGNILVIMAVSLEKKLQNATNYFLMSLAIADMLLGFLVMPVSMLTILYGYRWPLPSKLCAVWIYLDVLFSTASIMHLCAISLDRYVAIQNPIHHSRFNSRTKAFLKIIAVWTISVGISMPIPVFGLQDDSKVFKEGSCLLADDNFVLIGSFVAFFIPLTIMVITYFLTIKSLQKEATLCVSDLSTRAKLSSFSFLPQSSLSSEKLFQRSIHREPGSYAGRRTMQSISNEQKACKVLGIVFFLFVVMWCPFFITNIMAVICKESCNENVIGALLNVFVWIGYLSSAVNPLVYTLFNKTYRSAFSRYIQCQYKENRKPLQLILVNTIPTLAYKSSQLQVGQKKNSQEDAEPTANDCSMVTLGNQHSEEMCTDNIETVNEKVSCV
MC4R barr agon – MC4R agonists recruiting beta-arrestin, primary screen, cell-based, luminescence, agonist arm of biased-ligand search; activation, % at 8.9 µM; Melanocortin receptor 4 (Homo sapiens), P32245; U2OS MC4R beta-arrestin complementation; percent of melanotan II response, DMSO zero; 360,000 tested, 0.98% active;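 active means activation above a per-plate cutoff, the mean activation of sample wells on that plate plus 3 SD, cut at about 8% in these data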
MC4R antag cAMP – MC4R antagonists of cAMP signaling, primary screen, cell-based, TR-FRET, antagonist arm of biased-ligand search; MC4R-expressing cells, MTII-stimulated cAMP, LANCE TR-FRET; Melanocortin receptor 4 (Homo sapiens), P32245; 360,000 tested, 0.48% active; inhibition, % at 6.5 µM;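 active means inhibition above its plate's cutoff, the mean of tested wells on that plate plus 3 SD, cut at about 29% in these data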;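 further: 0% = Melanotan II alone and 100% = Melanotan II plus saturating MCL0020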
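Material – human MC4R-expressing U2OS cells · Repeats – no replicates · Detection – TR-FRET with Eu-cAMP and labeled anti-cAMP, 671 nm · Times – compound 30 min, challenge 1 h, detection 1 h · Compound – single nominal compound dose of 6.5 µM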
TAAR1 antagonist – human TAAR1 antagonists, primary screen, Fluo-8 calcium fluorescence, CHO RD-HGA16 cells; Trace amine-associated receptor 1 (Homo sapiens), Q96RJ0; antagonist; inhibition, % at 3 µM; 360,000 tested, 1.5% active; AID 624466, 2012;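 active means inhibition above a per-plate cutoff, the mean inhibition of test compounds on that plate plus 3 SD, cut at about 49% in these data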;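 further: 0% = DMSO plus EC80 beta-PEA response and 100% = DMSO alone without agonist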
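test system = CHO RD-HGA16 cells bearing hTAAR1 | replication = singlicate | controls = DMSO-only wells and EC80 β-PEA-stimulated wells | reagent = EC80 β-phenethylamine stimulus | read-out basis = percent inhibition of PEA-evoked calcium signal, max/basal emission ratio | schedule = seeding 17-24 h prior, 75-min 37 °C, 30-min RT dye loading | signal = kinetic Fluo-8 calcium fluorescence measurement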
TAAR1 nonsel count – nonselective antagonists in TAAR1 counter-screen cells, counter-screen for hTAAR1 antagonist project, cell-based, fluorescence, calcium | shares compounds with TAAR1 antagonist | counterscreen cell line, antagonist mode | inhibition, % at 3 µM | 2,400 tested, 77% active; in the data active means inhibition above about 22%;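 further: CHO-Ga16 host cells stimulated with ATP at an EC80 level; 0% = agonist EC80 plus vehicle and 100% = vehicle without agonist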
TAAR1 ant conf – human TAAR1 antagonists, retest of hits, confirmation, cell-based, fluorescence. shares compounds with TAAR1 antagonist. TAAR1-expressing cells, fluorescence antagonist read-out. inhibition, % at 3 µM. 2,400 tested, 40% active. AID 651785, 2012; in the data active means inhibition above about 49%;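 further: CHO-Ga16 host cells challenged with agonist PEA near its EC80; 0% = agonist at EC80 plus vehicle and 100% = vehicle with no agonist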
Ga16 nonsel ag – calcium activation in Ga16-expressing cells, counter-screen for TAAR1 antagonist project, cell-based, fluorescence; AID 651953, 2012; agonist counterscreen; shares compounds with TAAR1 antagonist; activation, % at 3 µM; 2,400 tested, 18% active; in the data active means activation above about 12%;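 further: 0% = vehicle wells and 100% = saturating stimulus response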
TAAR1 ag counter – TAAR1 activation by candidate antagonists – cell-based, fluorescence, counter-screen for TAAR1 antagonist project | AID 651955, 2012 | 2,400 tested, 2% active | shares compounds with TAAR1 antagonist | activation, % at 3 µM | hTAAR1 cell line, agonist mode; in the data active means activation above about 37%;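 further: CHO cells stably expressing TAAR1 with calcium dye readout; 0% = DMSO vehicle and 100% = full agonist response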
The depositor's hits bear a star. Hits are enriched below; roughly 4.3% of the tested compounds scored in any of these assays.

`Cn1c(N)c(C(=O)COC(=O)CCC2CCCCC2)c(=O)n(C)c1=O` gave TAAR1 agonist 13, B2AR ag 2, m5-HT2A agonist 4, MC4R barr agon -1, MC4R antag cAMP 1 and TAAR1 antagonist -15.
COc1ccc(C2c3[nH]c4ccccc4c3C[C@H]3C(=O)N(c4ccccc4C(=O)NCCN4CCOCC4)C(=O)N23)cc1 (some centres not stated) was read as TAAR1 agonist 8, B2AR ag -1, m5-HT2A agonist -2, MC4R barr agon -1, MC4R antag cAMP 11, TAAR1 antagonist 53*, TAAR1 nonsel count 20, TAAR1 ant conf 30, Ga16 nonsel ag 7 and TAAR1 ag counter 4.
CC1CCN(C(=O)CSc2nc(C(C)C)nc3c2c(=O)n(C)c(=O)n3C)CC1 was read as TAAR1 agonist 5, B2AR ag 13, m5-HT2A agonist 0, MC4R barr agon 4, MC4R antag cAMP 8 and TAAR1 antagonist 23.
For CC1CCN(C(=O)c2[nH]cnc2C(=O)Nc2cccc(Cl)c2)CC1 the results were TAAR1 agonist 4, B2AR ag -8, m5-HT2A agonist -3, MC4R barr agon 0, MC4R antag cAMP -1 and TAAR1 antagonist -10.
O=C(COC(=O)c1ccccc1Nc1ccc(SC(F)F)cc1)NCc1ccco1 was read as TAAR1 agonist 7, B2AR ag -4, m5-HT2A agonist 3, MC4R barr agon 4, MC4R antag cAMP 2, TAAR1 antagonist 52*, TAAR1 nonsel count 18, TAAR1 ant conf 22, Ga16 nonsel ag 0 and TAAR1 ag counter -2.
O=C1c2cccc(OCC(=O)N3CCCc4ccccc43)c2CCN1Cc1cccnc1 was read as TAAR1 agonist 11, B2AR ag 7, m5-HT2A agonist 2, MC4R barr agon 3, MC4R antag cAMP 1 and TAAR1 antagonist 28.
`CCO[C@@H]1OC(C(=O)N2CCN(Cc3ccc4c(c3)OCO4)CC2)=C[C@H](C2CCCCC2)[C@H]1CCCO` gave TAAR1 agonist 15, B2AR ag 8, m5-HT2A agonist -4, MC4R barr agon 1, MC4R antag cAMP 3, TAAR1 antagonist 67*, TAAR1 nonsel count 29*, TAAR1 ant conf 45, Ga16 nonsel ag 9 and TAAR1 ag counter 7.
Cc1noc(C)c1-c1ccc(C(=O)Nc2cccc(C(F)(F)F)c2)c2occc12 was read as TAAR1 agonist -1, m5-HT2A agonist -5, MC4R barr agon 0, MC4R antag cAMP 9, TAAR1 antagonist 53*, TAAR1 nonsel count 21, TAAR1 ant conf 40, Ga16 nonsel ag 3 and TAAR1 ag counter 3.
Screening CN(C)c1ccc(N(C)C)c(C(O)(c2ccccc2)c2ccccc2)c1 returned TAAR1 agonist 2 and TAAR1 antagonist 5.
For CC1(C)Oc2ccc3ccc(=O)oc3c2/C(=C/N)C1=O the results were TAAR1 agonist 0, B2AR ag -5, m5-HT2A agonist 6, MC4R barr agon 0, MC4R antag cAMP 4 and TAAR1 antagonist -4.
CCOC(=O)C1(Cc2cccc(F)c2)CCN(C(=O)C2CCC2)CC1 was read as TAAR1 agonist 6, B2AR ag 8, m5-HT2A agonist 3, MC4R barr agon 0, MC4R antag cAMP 0, TAAR1 antagonist 105*, TAAR1 nonsel count 14, TAAR1 ant conf -3, Ga16 nonsel ag 5 and TAAR1 ag counter 6.
`COc1ccc(C(=O)Nc2cccc(/C=C/c3nc4ccccc4c(=O)[nH]3)c2)cc1` gave TAAR1 agonist 13, B2AR ag 9, m5-HT2A agonist 2, MC4R barr agon 5, MC4R antag cAMP 8, TAAR1 antagonist 55*, TAAR1 nonsel count 16, TAAR1 ant conf 38, Ga16 nonsel ag 7 and TAAR1 ag counter 4.
`Fc1ccc2nc(-c3ccc(CN4CCC(c5nc6ccccc6[nH]5)CC4)cc3)c(-c3ccccc3)nc2c1` gave TAAR1 agonist 19, TAAR1 antagonist 54*, TAAR1 nonsel count 47*, TAAR1 ant conf 55*, Ga16 nonsel ag 21* and TAAR1 ag counter 34.
Cc1c(NC(=O)c2cc(-c3ccc(F)cc3)nc3ccccc23)c(=O)n(-c2ccccc2)n1C was read as TAAR1 agonist 15, B2AR ag 4, m5-HT2A agonist -3, MC4R barr agon 2, MC4R antag cAMP 12, TAAR1 antagonist 61*, TAAR1 nonsel count 25*, TAAR1 ant conf 46, Ga16 nonsel ag 8 and TAAR1 ag counter 10.
`COC(=O)c1ccccc1NC(=O)CSc1nnnn1-c1ccc(C)cc1C` gave TAAR1 agonist 14, B2AR ag -4, m5-HT2A agonist 0, MC4R barr agon 2, MC4R antag cAMP 17, TAAR1 antagonist 50*, TAAR1 nonsel count 30*, TAAR1 ant conf 32, Ga16 nonsel ag 4 and TAAR1 ag counter 3.
Screening O=C(OCC(=O)N1CCCc2ccccc21)c1ccccc1OC(F)F returned TAAR1 agonist 8, B2AR ag 8, m5-HT2A agonist -5, MC4R barr agon 0, MC4R antag cAMP 4 and TAAR1 antagonist 23.
For O=C1CCC(NC(=O)Cc2ccccc2)C(=O)N1 (configuration not stated) the results were TAAR1 agonist 0 and TAAR1 antagonist 2.
